# Legend:
# Format in all cases: functional
# Escherichia coli [1] = assay: Antibacterial activity against Escherichia coli strain 25922
# Procedure, shortened: (§1)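 Broth microdilution MIC run to NCCLS standards: serial 2-fold dilutions in cation-adjusted Mueller–Hinton broth, inoculum ~5 × 10^5 CFU/mL, incubated 35 °C for 18–24 h. Trays were read by eye, and the MIC was taken as the lowest concentration giving complete growth inhibition (no visible turbidity).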
# Staphylococcus aureus [2] = assay: Antibacterial activity against Staphylococcus aureus strain St au 33591 MRSA; procedure, shortened: as §1
# Staphylococcus aureus [3] = assay: Antibacterial activity against Staphylococcus aureus strain 29213; procedure, shortened: as §1
# Enterococcus faecalis [4] = assay: Antibacterial activity against Enterococcus faecalis strain 29212; procedure, shortened: as §1
# Pseudomonas aeruginosa [5] = assay: Antibacterial activity against Pseudomonas aeruginosa strain 27853; procedure, shortened: as §1
# Staphylococcus aureus [6] = assay: Antibacterial activity against Staphylococcus aureus strain St au 29213; procedure, shortened: as §1
# Enterococcus faecalis [7] = assay: Antibacterial activity against Enterococcus faecalis; procedure, shortened: as §1
# Staphylococcus aureus [8] = assay: Antibacterial activity against methicillin resistant Staphylococcus aureus
# Procedure, shortened: (§2)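 Broth microdilution per NCCLS standards: serial 2-fold dilutions in cation-adjusted Mueller–Hinton broth, inoculum ~5 × 10^5 CFU/mL, 35 °C for 18–24 h, visual read; MIC = lowest concentration giving complete growth inhibition (no visible turbidity). Reference strains, e.g. S. aureus 29213 (susceptible) and 33591 (MRSA).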
# Staphylococcus aureus [9] = assay: Antibacterial activity against methicillin susceptible Staphylococcus aureus; procedure, shortened: as §2
# Pseudomonas aeruginosa [10] = assay: Antibacterial activity against Pseudomonas aeruginosa; procedure, shortened: as §1
# Escherichia coli [11] = assay: Antibacterial activity against Escherichia coli; procedure, shortened: as §1
SMILES,MIC (Escherichia coli [1]) [µg/mL],MIC (Staphylococcus aureus [2]) [µg/mL],MIC (Staphylococcus aureus [3]) [µg/mL],MIC (Enterococcus faecalis [4]) [µg/mL],MIC (Pseudomonas aeruginosa [5]) [µg/mL],MIC (Staphylococcus aureus [6]) [µg/mL],MIC (Enterococcus faecalis [7]) [µg/mL],MIC (Staphylococcus aureus [8]) [µg/mL],MIC (Staphylococcus aureus [9]) [µg/mL],MIC (Pseudomonas aeruginosa [10]) [µg/mL],MIC (Escherichia coli [11]) [µg/mL]
O=C(O)c1cn(-c2ccc(O)cc2)c2cc(N3CCNCC3)c(F)cc2c1=O,0.4,0.4,0.78,6.25,1.56,–,–,–,–,–,–
NCC1CCN(c2nc3c(cc2F)c(=O)c(C(=O)O)cn3-c2ccc(O)cc2)C1 (stereo not drawn),3.13,1.56,–,3.13,6.25,0.4,–,–,–,–,–
C[C@H](N)[C@@H]1CCN(c2nc3c(cc2F)c(=O)c(C(=O)O)cn3-c2ccc(O)cc2)C1,1.56,1.56,–,6.25,12.5,1.56,–,–,–,–,–
C[C@@H](N)[C@H]1CCN(c2nc3c(cc2F)c(=O)c(C(=O)O)cn3-c2ccc(O)cc2)C1,6.25,1.56,–,12.5,12.5,1.56,–,–,–,–,–
N[C@H]1CN(c2nc3c(cc2F)c(=O)c(C(=O)O)cn3-c2ccc(O)cc2)CC12CC2,0.2,0.4,–,0.78,0.78,0.2,–,–,–,–,–
N[C@@H]1[C@H]2CN(c3nc4c(cc3F)c(=O)c(C(=O)O)cn4-c3ccc(O)cc3)C[C@@H]12,0.1,0.2,–,0.78,0.78,0.2,–,–,–,–,–
N[C@@H]1CN(c2nc3c(cc2F)c(=O)c(C(=O)O)cn3-c2ccc(O)cc2)CC12CC2,1.56,1.56,–,25,3.13,1.56,–,–,–,–,–
CN1CCN(c2cc3c(cc2F)c(=O)c(C(=O)O)cn3-c2ccc(O)cc2)CC1,< 0.05,0.2,–,0.78,0.78,0.1,0.78,0.1,0.1,0.78,0.05
CN1CCN(c2cc3c(cc2F)c(=O)c(C(=O)O)cn3-c2ccc(OP(=O)(O)O)cc2)CC1,–,–,–,–,–,–,25,0.78,1.56,50,0.2
C[C@H](N)[C@H]1CCN(c2nc3c(cc2F)c(=O)c(C(=O)O)cn3-c2ccc(O)cc2)C1,3.13,0.78,–,3.13,3.13,0.78,–,–,–,–,–
O=C(O)c1cn(C2CC2)c2cc(N3CCNCC3)c(F)cc2c1=O [CIPROFLOXACIN],–,–,–,–,–,–,1,0.5,0.25,–,–

# Now from value to compound, other results behind:
MIC (Escherichia coli [1]) [µg/mL],MIC (Staphylococcus aureus [2]) [µg/mL],MIC (Staphylococcus aureus [3]) [µg/mL],MIC (Enterococcus faecalis [4]) [µg/mL],MIC (Pseudomonas aeruginosa [5]) [µg/mL],MIC (Staphylococcus aureus [6]) [µg/mL],SMILES,MIC (Enterococcus faecalis [7]) [µg/mL],MIC (Staphylococcus aureus [8]) [µg/mL],MIC (Staphylococcus aureus [9]) [µg/mL],MIC (Pseudomonas aeruginosa [10]) [µg/mL],MIC (Escherichia coli [11]) [µg/mL]
1.56,0.4,–,3.13,1.56,0.4,O=C(O)c1cn(-c2ccc(O)cc2)c2nc(N3CC4CCCNC4C3)c(F)cc2c1=O (stereo not drawn),–,–,–,–,–
0.4,0.4,–,1.56,0.78,0.4,C[C@H]1CN(c2nc3c(cc2F)c(=O)c(C(=O)O)cn3-c2ccc(O)cc2)C[C@H]1N,–,–,–,–,–
0.1,0.2,–,1.56,6.25,0.2,CN1CCC2CN(c3nc4c(cc3F)c(=O)c(C(=O)O)cn4-c3ccc(O)cc3)CC21 (stereo not drawn),–,–,–,–,–
3.13,0.4,–,3.13,6.25,0.4,N[C@@H]1CCC[C@@H]2CN(c3nc4c(cc3F)c(=O)c(C(=O)O)cn4-c3ccc(O)cc3)C[C@@H]21,–,–,–,–,–
0.4,0.4,–,1.56,0.78,0.4,C[C@@H]1CN(c2nc3c(cc2F)c(=O)c(C(=O)O)cn3-c2ccc(O)cc2)C[C@H]1N,–,–,–,–,–
